Measured values: ChEMBL document CHEMBL1914440, “Discovery of potent, selective, and orally bioavailable alkynylphenoxyacetic acid CRTH2 (DP2) receptor antagonists for the treatment of allergic inflammatory diseases” (J Med Chem, 2011)

tested on: not listed separately; test: Percentage unbound in rat plasma; type: ADME, cell-free; conditions: not given

| SMILES | fraction unbound |
| --- | --- |
| Cc1ccc(S(=O)(=O)CCCO)cc1C#Cc1cc(Cl)ccc1OCC(=O)O | 0.018 |
| CCCc1ccc(S(C)(=O)=O)cc1C#Cc1cc(Cl)ccc1OCC(=O)O | 0.002 |
| O=C(O)COc1ccc(Cl)cc1C#Cc1cccc(S(=O)(=O)CCO)c1 | 0.081 |

tested on: not listed separately; test: Clearance in BALB/c mouse at 5 mg/kg, po by LC/MS/MS analysis; type: ADME, organism-based; set-up: dose 5 mg/kg, route oral; conditions: in vivo

| SMILES | CL/F |
| --- | --- |
| CC(C)S(=O)(=O)c1ccc(Cl)c(C#Cc2cc(Cl)ccc2OCC(=O)O)c1 | 11.7 mL/min/kg |
| O=C(O)COc1ccc(Cl)cc1C#Cc1ccc2c(c1)S(=O)(=O)c1ccccc1-2 | 1.67 mL/min/kg |

tested on: not listed separately; test: Percentage unbound in mouse plasma; type: ADME, cell-free; conditions: not given

| SMILES | fraction unbound |
| --- | --- |
| Cc1ccc(S(=O)(=O)CCCO)cc1C#Cc1cc(Cl)ccc1OCC(=O)O | 0.048 |
| CCCc1ccc(S(C)(=O)=O)cc1C#Cc1cc(Cl)ccc1OCC(=O)O | 0.006 |
| O=C(O)COc1ccc(Cl)cc1C#Cc1cccc(S(=O)(=O)CCO)c1 | 0.3 |

tested on: not listed separately; test: Percentage unbound in human plasma; type: ADME, cell-free; conditions: not given

| SMILES | fraction unbound |
| --- | --- |
| Cc1ccc(S(=O)(=O)CCCO)cc1C#Cc1cc(Cl)ccc1OCC(=O)O | 0.015 |
| CCCc1ccc(S(C)(=O)=O)cc1C#Cc1cc(Cl)ccc1OCC(=O)O | 0.002 |
| O=C(O)COc1ccc(Cl)cc1C#Cc1cccnc1 | 0.029 |
| O=C(O)COc1ccc(Cl)cc1C#Cc1cccc(S(=O)(=O)CCO)c1 | 0.047 |
| O=C(O)COc1ccc(Cl)cc1C#Cc1ccc2c(c1)S(=O)(=O)c1ccccc1-2 | < 0.001 |

target: T1, Prostaglandin D2 receptor 2 (Homo sapiens, UniProt Q9Y5Y4); test: Displacement of [3H]PGD2 from human CRTH2 expressed in chinese hamster CHO cells by liquid scintillation counting; type: cell-based; conditions: not given
T1 sequence (Q9Y5Y4 whole entry): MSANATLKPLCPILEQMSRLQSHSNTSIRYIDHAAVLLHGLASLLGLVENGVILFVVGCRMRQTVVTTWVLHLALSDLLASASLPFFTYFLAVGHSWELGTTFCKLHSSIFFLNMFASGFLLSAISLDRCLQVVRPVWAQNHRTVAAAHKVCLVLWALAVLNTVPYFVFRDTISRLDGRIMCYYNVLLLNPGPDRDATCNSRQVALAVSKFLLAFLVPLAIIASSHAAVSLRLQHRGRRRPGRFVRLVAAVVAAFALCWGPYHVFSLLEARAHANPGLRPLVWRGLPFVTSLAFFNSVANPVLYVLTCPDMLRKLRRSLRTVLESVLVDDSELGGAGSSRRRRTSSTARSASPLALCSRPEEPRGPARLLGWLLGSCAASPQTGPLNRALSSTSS
Procedure, shortened: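 Scintillation proximity competition assay: 2–5 μg human CRTH2 cell membranes, 1.5 nM [3H]PGD2, WGA-SPA beads, 10 mM HEPES/KOH pH 7.4, 10 mM MnCl2, protease inhibitors, 1% DMSO; 90 min, room temperature, shaking. Nonspecific binding defined with 1 μM PGD2. Ki by Cheng–Prusoff, mean of ≥3 independent dose–response experiments.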

| SMILES | Ki |
| --- | --- |
| O=C(O)COc1ccc(Cl)cc1C#Cc1ccccc1 | 108 nM |
| O=C(O)COc1ccc(Cl)cc1C#Cc1ccc(Cl)s1 | 183 nM |
| CCN(Cc1cc(-c2ccc(OC)cn2)ccc1-c1cc(CC(=O)O)ccc1OC)C(=O)C1CC1 | 5 nM |
| CCCS(=O)(=O)c1ccc(C)c(C#Cc2cc(Cl)ccc2OC(C)C(=O)O)c1 (configuration not stated) | 1.2 nM |
| O=C(O)COc1ccc(Cl)cc1C#Cc1ccccc1C(F)(F)F | 24 nM |
| CCCC(Oc1ccc(Cl)cc1C#Cc1cc(S(=O)(=O)CCC)ccc1C)C(=O)O (configuration not stated) | 57 nM |
| Cn1ccnc1C#Cc1cc(Cl)ccc1OCC(=O)O | 1470 nM |
| Cc1ccc(S(=O)(=O)CCc2ccccc2)cc1C#Cc1cc(Cl)ccc1OCC(=O)O | 7 nM |
| CS(=O)(=O)c1cc(C#Cc2cc(Cl)ccc2OCC(=O)O)ccc1-c1cccc(Cl)c1 | 16 nM |
| O=C(O)COc1ccc(Cl)cc1C#Cc1cncc(S(=O)(=O)NCCO)c1 | 301 nM |
| CC1(C)C(=O)c2ccc(C#Cc3cc(Cl)ccc3OCC(=O)O)cc2S1(=O)=O | 31 nM |
| Cc1ccc(S(=O)(=O)CCCO)cc1C#Cc1cc(Cl)ccc1OCC(=O)O | 8 nM |
| CN(c1cncc(C#Cc2cc(Cl)ccc2OCC(=O)O)c1)S(C)(=O)=O | 378 nM |
| N#Cc1ccc(OCC(=O)O)c(C#Cc2ccccc2Cl)c1 | 24 nM |
| CCCc1ccc(S(C)(=O)=O)cc1C#Cc1cc(Cl)ccc1OCC(=O)O | 8.6 nM |
| CCCS(=O)(=O)c1ccc(F)c(C#Cc2cc(Cl)ccc2OC(C)C(=O)O)c1 (configuration not stated) | 3 nM |
| O=C(O)COc1ccc(Cl)cc1C#Cc1ccc2c(c1)S(=O)(=O)C=C2 | 25 nM |
| O=C(O)COc1ccc(Cl)cc1C#Cc1ccc2c(c1)S(=O)(=O)CC2 | 23 nM |
| O=C(O)COc1ccc(Cl)cc1C#Cc1cccnc1 | 117 nM |
| CCCS(=O)(=O)c1cccc(C#Cc2cc(F)ccc2OCC(=O)O)c1 | 65 nM |
| Cc1ccc(S(=O)(=O)N(C)CCCN(C)C)cc1C#Cc1cc(Cl)ccc1OCC(=O)O | 287 nM |
| CS(=O)(=O)c1ccc(C#Cc2cc(Cl)ccc2OCC(=O)O)cc1 | 86 nM |
| O=C(O)COc1ccc(Cl)cc1C#Cc1cc(CO)ccc1F | 73 nM |
| COc1ccc(-c2ccc(C#Cc3cc(Cl)ccc3OCC(=O)O)cc2S(C)(=O)=O)cc1 | 7 nM |

| SMILES | Ki |
| --- | --- |
| CCCCCCc1ccncc1C#Cc1cc(Cl)ccc1OCC(=O)O | 43 nM |
| CCCS(=O)(=O)c1cccc(C#Cc2c(OCC(=O)O)ccc3ccccc23)c1 | 44 nM |
| CN(C)C(=O)c1cccc(C#Cc2cc(Cl)ccc2OCC(=O)O)c1 | 52 nM |
| CCCS(=O)(=O)c1ccc(C)c(C#Cc2cc(Cl)ccc2OC(CC)C(=O)O)c1 (configuration not stated) | 30 nM |
| CC(C)S(=O)(=O)c1cc(C#Cc2cc(Cl)ccc2OCC(=O)O)ccc1C(=O)N1CCOCC1 | 87 nM |
| O=C(O)COc1ccc(Cl)cc1C#Cc1ccccc1F | 47 nM |
| O=C(O)COc1ccc(Cl)cc1C#Cc1cccc(CO)c1F | 41 nM |
| CC(C)S(=O)(=O)c1ccc(Cl)c(C#Cc2cc(Cl)ccc2OCC(=O)O)c1 | 2.9 nM |
| CC(C)(C)N1C(=O)c2ccc(C#Cc3cc(Cl)ccc3OCC(=O)O)cc2S1(=O)=O | 14 nM |
| COCc1ccc(C#Cc2cc(Cl)ccc2OCC(=O)O)c(F)c1 | 22 nM |
| O=C(O)COc1ccc(Cl)cc1C#Cc1ccncc1 | 601 nM |
| Cc1ncccc1C#Cc1cc(Cl)ccc1OCC(=O)O | 143 nM |
| Cc1ccc(S(=O)(=O)Cc2ccccc2)cc1C#Cc1cc(Cl)ccc1OCC(=O)O | 5 nM |
| Cc1cc[n+]([O-])cc1C#Cc1cc(Cl)ccc1OCC(=O)O | 17 nM |
| O=C(O)COc1ccc(Cl)cc1C#Cc1cccc(C(F)(F)F)c1 | 92 nM |
| O=C(O)COc1ccc(Cl)cc1C#Cc1cccc(S(=O)(=O)CCO)c1 | 10 nM |
| COCc1ccc(F)c(C#Cc2cc(Cl)ccc2OCC(=O)O)c1 | 72 nM |
| CCCc1ccncc1C#Cc1cc(Cl)ccc1OCC(=O)O | 4.3 nM |
| CC1(O)c2ccc(C#Cc3cc(Cl)ccc3OCC(=O)O)cc2S(=O)(=O)C1(C)C (configuration not stated) | 28 nM |
| Cc1ccc(S(=O)(=O)N2CCCCC2)cc1C#Cc1cc(Cl)ccc1OCC(=O)O | 5 nM |
| O=C(O)COc1ccc(Cl)cc1C#Cc1ccc(Cl)cc1 | 60 nM |
| Cc1ccc(S(=O)(=O)c2ccccc2)cc1C#Cc1cc(Cl)ccc1OCC(=O)O | 6 nM |
| CC(C)S(=O)(=O)c1cc(C#Cc2cc(Cl)ccc2OCC(=O)O)ccc1C(=O)N(C)C | 65 nM |
| Cc1ccc(S(=O)(=O)N(C)CCN(C)C)cc1C#Cc1cc(Cl)ccc1OCC(=O)O | 369 nM |

| SMILES | Ki |
| --- | --- |
| Cc1ncc(S(=O)(=O)N(C)C)cc1C#Cc1cc(Cl)ccc1OCC(=O)O | 41 nM |
| CCCS(=O)(=O)c1cc(C#Cc2cc(Cl)ccc2OCC(=O)O)c(C)cc1NC(C)=O | 1.3 nM |
| COc1ccccc1C#Cc1cc(Cl)ccc1OCC(=O)O | 190 nM |
| CCN(CC)C(=O)c1ccc(C#Cc2cc(Cl)ccc2OCC(=O)O)cc1S(=O)(=O)C(C)C | 46 nM |
| CS(=O)(=O)c1cc(C#Cc2cc(Cl)ccc2OCC(=O)O)ccc1-c1ccc(Cl)cc1 | 14 nM |
| O=C(O)COc1cc(F)ccc1C#Cc1ccccc1Cl | 4780 nM |
| COC1c2ccc(C#Cc3cc(Cl)ccc3OCC(=O)O)cc2S(=O)(=O)C1(C)C (configuration not stated) | 21 nM |
| CCCS(=O)(=O)c1cccc(C#Cc2cc(-c3cccs3)ccc2OCC(=O)O)c1 | 12 nM |
| CS(=O)(=O)c1cc(C#Cc2cc(Cl)ccc2OCC(=O)O)ccc1-c1ccccc1Cl | 3.5 nM |
| O=C(O)COc1ccc(Cl)cc1C#Cc1ccc(F)cc1F | 101 nM |
| O=C(O)COc1ccc(Cl)cc1C#Cc1cccc(S(=O)(=O)CCCO)c1 | 28 nM |
| CS(=O)(=O)c1cncc(C#Cc2cc(Cl)ccc2OCC(=O)O)c1 | 60 nM |
| CN(C)C(=O)c1ccc(C#Cc2cc(Cl)ccc2OCC(=O)O)cc1 | 55 nM |
| CS(=O)(=O)c1cc(C#Cc2cc(Cl)ccc2OCC(=O)O)ccc1-c1ccc(C(F)(F)F)cc1 | 43 nM |
| CS(=O)(=O)Cc1cccc(C#Cc2cc(Cl)ccc2OCC(=O)O)c1 | 48 nM |
| CCCS(=O)(=O)c1cccc(C#Cc2cc(C(F)(F)F)ccc2OCC(=O)O)c1 | 10 nM |
| CNS(=O)(=O)c1ccc(C)c(C#Cc2cc(Cl)ccc2OCC(=O)O)c1 | 10 nM |
| O=C(O)COc1ccc(Cl)cc1C#Cc1ccccc1Cl | 28 nM |
| O=C(O)COc1ccccc1C#Cc1ccccc1Cl | 747 nM |
| COC1(C)c2ccc(C#Cc3cc(Cl)ccc3OCC(=O)O)cc2S(=O)(=O)C1(C)C (configuration not stated) | 25 nM |
| COc1cccc(-c2ccc(C#Cc3cc(Cl)ccc3OCC(=O)O)cc2S(C)(=O)=O)c1 | 8 nM |
| CS(=O)(=O)Nc1cncc(C#Cc2cc(Cl)ccc2OCC(=O)O)c1 | 19 nM |
| CN(c1cccc(C#Cc2cc(Cl)ccc2OCC(=O)O)c1)S(C)(=O)=O | 122 nM |
| O=C(O)COc1ccc(Cl)cc1C#Cc1cncc(S(=O)(=O)N2CCOCC2)c1 | 41 nM |

| SMILES | Ki |
| --- | --- |
| CCCS(=O)(=O)c1ccc(F)c(C#Cc2cc(Cl)ccc2OC(C)(C)C(=O)O)c1 | 260 nM |
| Cc1ccncc1C#Cc1cc(Cl)ccc1OCC(=O)O | 25 nM |
| CCCS(=O)(=O)c1ccc(C)c(C#Cc2cc(Cl)ccc2OC(CC(C)C)C(=O)O)c1 (configuration not stated) | 515 nM |
| CCN(CC)S(=O)(=O)c1ccc(C)c(C#Cc2cc(Cl)ccc2OCC(=O)O)c1 | 3.4 nM |
| Cc1ccc(S(=O)(=O)CCO)cc1C#Cc1cc(Cl)ccc1OCC(=O)O | 19 nM |
| Cc1ccc(S(=O)(=O)N2CCN(C)CC2)cc1C#Cc1cc(Cl)ccc1OCC(=O)O | 21 nM |
| Cc1ccc(OCC(=O)O)c(C#Cc2ccccc2Cl)c1 | 283 nM |
| C[S+]([O-])c1cccc(C#Cc2cc(Cl)ccc2OCC(=O)O)c1 (configuration not stated) | 3.2 nM |
| Cc1ccc(S(=O)(=O)C(C)C)cc1C#Cc1cc(Cl)ccc1OCC(=O)O | 6 nM |
| CC(C)Cc1ccncc1C#Cc1cc(Cl)ccc1OCC(=O)O | 4.9 nM |
| CCS(=O)(=O)c1ccc(C)c(C#Cc2cc(Cl)ccc2OCC(=O)O)c1 | 8.6 nM |
| Cc1ccc(S(=O)(=O)CC(C)C)cc1C#Cc1cc(Cl)ccc1OCC(=O)O | 3 nM |
| O=C(O)COc1ccc(Cl)cc1C#Cc1ccc2c(c1)S(=O)(=O)c1ccccc1-2 | 12 nM |
| CS(=O)(=O)c1cc(C#Cc2cc(Cl)ccc2OCC(=O)O)ccc1-c1ccccc1 | 5 nM |
| CCCS(=O)(=O)c1cccc(C#Cc2cc(-c3ccsc3)ccc2OCC(=O)O)c1 | 18 nM |
| CN(C)S(=O)(=O)c1cccc(C#Cc2cc(Cl)ccc2OCC(=O)O)c1 | 14 nM |
| Cc1ccc(S(=O)(=O)NC(C)(C)C)cc1C#Cc1cc(Cl)ccc1OCC(=O)O | 5 nM |
| CCCS(=O)(=O)c1cccc(C#Cc2c(Cl)cccc2OCC(=O)O)c1 | 55 nM |
| O=C(O)COc1ccc(Cl)cc1C#Cc1ccccn1 | 1120 nM |
| CCCS(=O)(=O)c1cccc(C#Cc2cc(-c3sc(C)nc3C)ccc2OCC(=O)O)c1 | 54 nM |
| CS(=O)(=O)Nc1cccc(C#Cc2cc(Cl)ccc2OCC(=O)O)c1 | 54 nM |
| CC1(C)C(O)c2ccc(C#Cc3cc(Cl)ccc3OCC(=O)O)cc2S1(=O)=O (configuration not stated) | 33 nM |
